Data published in ChEMBL document CHEMBL1123371, “5-HT1 and 5-HT2 binding characteristics of some quipazine analogues” (J Med Chem, 1986).
The source made the active and inactive calls. No cut-off for these calls is given here.

Columns and labels:
[1] = Displacement of [3H]5-HT from 5-hydroxytryptamine 1 receptor of rat cortical membrane homogenates
[2] = test system: Rattus norvegicus; assay: Stimulus generalization studies in TFMPP trained animals and the number of animals responding /number to receive dose of drug was determined at dose of 1 mg/kg; 3/3; type: functional
How it was run: (§1)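 Male Sprague-Dawley rats (n = 6) trained to discriminate 0.5 mg/kg TFMPP HCl from saline on a two-lever operant task, VI 15-s food reward. Challenge doses were given ip in random order 15 min before a 2.5-min extinction test, with at least three training sessions between tests. Fewer than five total responses was scored as disruption.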

[3] = test system: Rattus norvegicus; assay: Stimulus generalization studies in TFMPP trained animals and the number of animals responding /number to receive dose of drug was determined at dose of 3 mg/kg; 2/3; type: functional
[4] = test system: Rattus norvegicus; assay: Stimulus generalization studies in TFMPP trained animals and the number of animals responding /number to receive dose of drug was determined at dose of 3.5 mg/kg; 2/3; type: functional
[5] = test system: Rattus norvegicus; assay: Compound was evaluated in stimulus generalization studies in DOM trained animals and the number of animals responding /number ot receive dose of drug at dose of 5.0 mg/kg; 3/4; type: functional
How it was run: (§2)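 Male Sprague-Dawley rats (n = 10) trained to discriminate 1.0 mg/kg DOM HCl from saline on a two-lever operant task, VI 15-s food reinforcement. Test doses were given ip in random order, 15 min pre-session, with at least three training sessions between tests. Responding was scored in a 2.5-min extinction session. Rats with fewer than five total responses were counted as disrupted.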

[6] = test system: Rattus norvegicus; assay: Stimulus generalization studies in TFMPP trained animals and the number of animals responding /number to receive dose of drug was determined at dose of 4.0 mg/kg; 0/3; type: functional
[7] = test system: Rattus norvegicus; assay: Compound was evaluated in stimulus generalization studies in DOM trained animals and the number of animals responding /number ot receive dose of drug at dose of 0.6 mg/kg; 3/3; type: functional; how it was run: as §2
[8] = test system: Rattus norvegicus; assay: Compound was evaluated in stimulus generalization studies in DOM trained animals and the number of animals responding /number ot receive dose of drug at dose of 2.5 mg/kg; 4/4; type: functional; how it was run: as §2
[9] = test system: Rattus norvegicus; assay: Compound was evaluated in stimulus generalization studies in DOM trained animals and the number of animals responding /number ot receive dose of drug at dose of 3.5 mg/kg; 4/4; type: functional; how it was run: as §2
[10] = organism: Rattus norvegicus; assay: Compound was tested for the doses at which the animals would be expected to make approximately 50% of their responses on the DOM-appropriate lever; type: functional
How it was run: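 DOM-trained rats (1.0 mg/kg DOM HCl vs saline, two-lever, VI 15 s, food) were given ip doses 15 min before a 2.5-min extinction session. Where >80% of responses fell on the DOM lever (generalization), the dose expected to give about 50% DOM-lever responding was calculated from dose–response data and reported with 95% confidence limits.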

[11] = test system: Rattus norvegicus; assay: Compound was evaluated in tests of stimulus generalization using animals trained to discriminate DOM from saline, and the drug appropriate responding at dose of 0.6 mg/kg; type: functional; how it was run: as §2
[12] = test system: Rattus norvegicus; assay: Compound was evaluated in tests of stimulus generalization using animals trained to discriminate DOM from saline, and the drug appropriate responding at dose of 2.5 mg/kg; type: functional; how it was run: as §2
[13] = test system: Rattus norvegicus; assay: Compound was evaluated in tests of stimulus generalization using animals trained to discriminate DOM from saline, and the drug appropriate responding at dose of 3.5 mg/kg; type: functional; how it was run: as §2
[14] = test system: Rattus norvegicus; assay: Compound was evaluated in tests of stimulus generalization using animals trained to discriminate DOM from saline, and the drug appropriate responding at dose of 5.0 mg/kg; type: functional; how it was run: as §2
[15] = test system: Rattus norvegicus; assay: Compound was evaluated in stimulus generalization test using animals trained to discriminate TFMPP from saline, and the drug appropriate responding at dose of 1.0 mg/kg; type: functional; how it was run: as §1
[16] = test system: Rattus norvegicus; assay: Compound was evaluated in stimulus generalization test using animals trained to discriminate TFMPP from saline, and the drug appropriate responding at dose of 3.0 mg/kg; type: functional; how it was run: as §1
[17] = test system: Rattus norvegicus; assay: Compound was evaluated in stimulus generalization test using animals trained to discriminate TFMPP from saline, and the drug appropriate responding at dose of 3.5 mg/kg; type: functional; how it was run: as §1
[18] = test system: Rattus norvegicus; assay: Compound was evaluated in stimulus generalization test using animals trained to discriminate TFMPP from saline, and the drug appropriate responding at dose of 4.0 mg/kg; Not responding; type: functional, organism-based; design: dose 4 mg/kg; how it was run: as §1
[19] = test system: Rattus norvegicus; assay: Compound was evaluated in tests of stimulus generalization using animals trained to discriminate DOM from saline, and the mean responses per min at dose of 2.5 mg/kg; type: functional; how it was run: as §2
[20] = test system: Rattus norvegicus; assay: Compound was evaluated in tests of stimulus generalization using animals trained to discriminate DOM from saline, and the mean responses per min at dose of 3.5 mg/kg; type: functional; how it was run: as §2
[21] = test system: Rattus norvegicus; assay: Compound was evaluated in tests of stimulus generalization using animals trained to discriminate DOM from saline, and the mean responses per min at dose of 5.0 mg/kg; type: functional; how it was run: as §2
[22] = test system: Rattus norvegicus; assay: Compound was evaluated in stimulus generalization test using animals trained to discriminate TFMPP from saline, and the mean responses per min at dose of 1.0 mg/kg; type: functional; how it was run: as §1
[23] = test system: Rattus norvegicus; assay: Compound was evaluated in stimulus generalization test using animals trained to discriminate TFMPP from saline, and the mean responses per min at dose of 3.0 mg/kg; type: functional; how it was run: as §1
[24] = test system: Rattus norvegicus; assay: Compound was evaluated in stimulus generalization test using animals trained to discriminate TFMPP from saline, and the mean responses per min at dose of 3.5 mg/kg; type: functional; how it was run: as §1
[25] = test system: Rattus norvegicus; assay: Compound was evaluated in tests of stimulus generalization using animals trained to discriminate DOM from saline, and the mean responses per min at dose of 0.6 mg/kg; type: functional; how it was run: as §2
[26] = target: Serotonin 2 (5-HT2) receptor (Rattus norvegicus, UniProt P30994+P08909+P14842); assay: Displacement of [3H]ketanserin from 5-hydroxytryptamine 2 receptor of rat cortical membrane homogenates

Work on `c1ccc2cc(N3CCNCC3)ccc2c1` yielded a Ki [1] of 0.265 µM, an Activity [2] of 3 and an Activity [3] of 2. The Activity [4] was 2, the Activity [5] was 3 and the Activity [6] was 0. The Activity [7] was 3, the Activity [8] was 4 and the Activity [9] was 4. The ED50 [10] was 2.9 mg/kg, the Drug responding [11] was 3% and the Drug responding [12] was 33%. It also gave a Drug responding [13] of 71%, a Drug responding [14] of 88% and a Drug responding [15] of 6%. For the same molecule, the Drug responding [16] was 12%, the Drug responding [17] was 25% and the Drug responding [18] was “inactive”. For the same molecule, the Mean response/min [19] was 16.8, the Mean response/min [20] was 8 and the Mean response/min [21] was 8.7. The Mean response/min [22] was 20.6, the Mean response/min [23] was 7 and the Mean response/min [24] was 7. The Mean response/min [25] was 16.1 and the Ki [26] was 0.07 µM.

`CCCN(CCC)c1ccc2ccccc2n1` showed a Ki [1] of 25 µM and a Ki [26] of 50 µM.

Work on `Nc1cnc2ccccc2c1` yielded a Ki [1] of 56 µM and a Ki [26] of over 300 µM.

For `COc1cccc2ccc(N3CCCCC3)nc12`, the Ki [1] was 33 µM and the Ki [26] was 71 µM.
